Test results published in ChEMBL document CHEMBL4359883, “4(1H)-quinolone derivatives overcome acquired resistance to anti-microtubule agents by targeting the colchicine site of β-tubulin” (Eur J Med Chem, 2019).
Active and inactive are the calls of the source. The rule behind the calls is not given here.

Key:
[1] = test system: NCI-H1975; experiment: Induction of apoptosis in human NCI-H1975 cells assessed as PARP cleavage at 25 to 50 nM after 24 hrs by immunoblotting analysis; assay type: functional, cell-based
[2] = Toxicity in Balb/c mouse xenografted with human NCI-H1975 cells assessed as effect on body mass at 4 to 8 mg/kg, ip administered 3 times per week for 21 days; assay type: organism-based; conditions: in vivo, 504 h
Summary of the method: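 H1975 tumors grown in right flank of 6-week-old BALB/c nude mice; after establishment, 4 or 8 mg/kg compound dissolved in DMSO, or DMSO alone, given intraperitoneally three times a week. Body mass taken before each dose.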

[3] = Toxicity in Balb/c mouse xenografted with human KBtax cells assessed as serum BUN level at 8 mg/kg, ip administered 3 times per week and measured after 21 days (reference value: 17.8 +/-1.1 mg/dl); assay type: organism-based; conditions: in vivo, 504 h
[4] = target: ATP-dependent translocase ABCB1 (Homo sapiens, UniProt P08183); experiment: Inhibition of P-gp efflux in human KBtax cells at 30 to 120 nM after 1 hr by flow cytometry; assay type: cell-based
Summary of the method: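 KBtax cells (2.5×10^5 per test) loaded with rhodamine in cold medium on ice for 1 h. Then resuspended in 37 °C medium with compound and held 1 h at 37 °C for efflux. Retained fluorescence measured by flow cytometry; verapamil used as P-gp inhibitor reference.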

[5] = organism: Homo sapiens; experiment: Effect on p-gp expression in human KBtax cells at 30 to 60 nM after 24 hrs by immunoblotting analysis; assay type: functional, cell-based
[6] = organism: Homo sapiens; experiment: Induction of apoptosis in human KBtax cells assessed as cleaved caspase-9 at 30 to 60 nM after 24 hrs by immunoblotting analysis; assay type: functional, cell-based
[7] = test system: SK-OV-3; experiment: Antiproliferative activity against human SKOV3 cells assessed as reduction in cell viability after 72 hrs by MTS assay; assay type: functional, cell-based; conditions: SK-OV-3, 72 h
Summary of the method: (§1)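 Cells plated at 2000/well, cultured overnight, then exposed to a range of compound concentrations for 72 h. MTS reagent added for 1–4 h at 37 °C and absorbance read at 490 nm. Cultured in RPMI 1640 or DMEM with 10% heat-inactivated FBS under 5% CO2. Data are the mean of three determinations.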

[8] = test system: HT-29; experiment: Antiproliferative activity against human HT-29 cells assessed as reduction in cell viability after 72 hrs by MTS assay; assay type: functional, cell-based; conditions: HT-29, 72 h; summary of the method: as §1
[9] = test system: COLO 205; experiment: Antiproliferative activity against human COLO205 cells assessed as reduction in cell viability after 72 hrs by MTS assay; assay type: functional, cell-based; conditions: COLO 205, 72 h; summary of the method: as §1
[10] = test system: SW-620; experiment: Antiproliferative activity against human SW620 cells assessed as reduction in cell viability after 72 hrs by MTS assay; assay type: functional, cell-based; conditions: SW-620, 72 h; summary of the method: as §1
[11] = test system: DU-145; experiment: Antiproliferative activity against human DU145 cells assessed as reduction in cell viability after 72 hrs by MTS assay; assay type: functional, cell-based; conditions: DU-145, 72 h; summary of the method: as §1
[12] = test system: PC-3; experiment: Antiproliferative activity against human PC3 cells assessed as reduction in cell viability after 72 hrs by MTS assay; assay type: functional, cell-based; conditions: PC-3, 72 h; summary of the method: as §1
[13] = test system: CL1-0; experiment: Induction of apoptosis in human CL1-0 cells assessed as PARP cleavage at 20 nM by immunoblotting analysis; assay type: functional, cell-based; conditions: TDE = time-dependent effect
[14] = test system: NCI-H1975; experiment: Induction of apoptosis in human NCI-H1975 cells assessed as cleaved caspase 3 expression at 40 nM by immunoblotting analysis; assay type: functional, cell-based; conditions: TDE = time-dependent effect
[15] = test system: CL1-0; experiment: Induction of apoptosis in human CL1-0 cells assessed as increase in cytochrome c level in cytosol at 20 to 40 nM after 24 hrs by immunoblotting analysis; assay type: functional, cell-based
[16] = test system: NCI-H1975; experiment: Induction of apoptosis in human NCI-H1975 cells assessed as increase in cytochrome c level in cytosol at 40 to 80 nM after 24 hrs by immunoblotting analysis; assay type: functional, cell-based
[17] = test system: CL1-0; experiment: Cell cycle arrest in human CL1-0 cells assessed as increase in cell population at G2/M phase after 24 hrs by propidium iodide-staining based flow cytometry; assay type: functional
Summary of the method: (§2)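 Cells treated for 24 h, then trypsinized and fixed overnight in ice-cold 70% ethanol. Stained for 30 min with propidium iodide (10 µg/mL) plus RNase (20 µg/mL), and DNA content measured by flow cytometry. Mean ± SD.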

[18] = test system: NCI-H1975; experiment: Cell cycle arrest in human NCI-H1975 cells assessed as increase in cell population at G2/M phase after 24 hrs by propidium iodide-staining based flow cytometry; assay type: functional; summary of the method: as §2
[19] = test system: CL1-0; experiment: Induction of mitotic arrest in human CL1-0 cells assessed as increase in phospho-histone H3 expression at 20 to 40 nM after 24 hrs by immunoblotting analysis; assay type: functional, cell-based
[20] = test system: CL1-0; experiment: Induction of mitotic arrest in human CL1-0 cells assessed as cyclin A expression at 20 to 40 nM after 24 hrs by immunoblotting analysis; assay type: functional, cell-based
[21] = test system: CL1-0; experiment: Induction of cell cycle arrest in human CL1-0 cells assessed as accumulation at mitotic phase after 24 hrs by high content imaging analysis; assay type: functional, cell-based
Summary of the method: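 Cells exposed for 24 h, stained for phospho-histone H3 (S10), and imaged by high-content imaging. Mitotic index taken as the fraction of p-HH3-positive cells. Mean ± SD.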

[22] = target: T1, Tubulin (Homo sapiens) (UniProt P68371+Q9H4B7+P0DPH7+P68366+Q13509+Q71U36+P04350+Q3ZCM7+P07437+P68363+Q9BQE3+Q6PEY2+Q13885+Q9BVA1+Q9BUF5); experiment: Induction of microtubule depolymerization in human CL1-0 cells at 20 nM after 6 hrs by DAPI staining based DAPI staining based confocal microscopic analysis; assay type: cell-based
Summary of the method: (§3)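 Cells exposed for 6 h, fixed in 3.7% paraformaldehyde, permeabilized with 0.1% Triton X-100. Stained with anti-α-tubulin (1:1000) overnight at 4 °C, FITC secondary 1 h at 37 °C, nuclei counterstained with DAPI. Imaged by confocal laser scanning microscopy.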

[23] = target: T1, Tubulin (Homo sapiens); experiment: Induction of microtubule depolymerization in human NCI-H1975 cells at 40 nM after 6 hrs by DAPI staining based DAPI staining based confocal microscopic analysis; assay type: cell-based; summary of the method: as §3
[24] = target: T2, Tubulin (Sus scrofa) (UniProt P02554+P02550); experiment: Inhibition of porcine tubulin at 5 uM in presence of GTP measured every minute for 1 hr by microplate reader analysis; assay type: protein assay
[25] = target: T2, Tubulin (Sus scrofa); experiment: Inhibition of porcine tubulin polymerization assessed as inhibition of formation of microtubule asters in centrosome after 8 mins immunofluorescence assay; assay type: protein assay
Summary of the method: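 Purified centrosomes incubated with compound, then with porcine tubulin in 80 mM PIPES, 1 mM MgCl2, 1 mM EGTA, 1 mM GTP, pH 6.8 for 8 min at 37 °C. Asters fixed in 1% glutaraldehyde and stained for α-tubulin. Fiber length measured on 20 asters per group; mean ± SD.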

[26] = target: T1, Tubulin (Homo sapiens); experiment: Binding affinity to tubulin (unknown origin) assessed as increase complex formation with compound by SPR analysis; assay type: protein-complex assay
Summary of the method: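 Biotin-tubulin (50 µg/mL) captured on a streptavidin chip to about 3,000 RU, with remaining sites blocked by biocytin and a free flow cell as reference. Compound injected at different concentrations in HBS-EP+ (pH 7.4) at 25 °C. KD obtained from steady-state fitting.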

[27] = target: T1, Tubulin (Homo sapiens); experiment: Binding affinity to tubulin (unknown origin) assessed as reduction in colchicine fluorescence after 1 hr in presence of colchicine by fluorescence based assay; assay type: protein-complex assay
Summary of the method: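 Tubulin (3 µM) mixed with colchicine (3 µM) and incubated with varying compound concentrations in PEM buffer, pH 6.9, for 1 h at 37 °C. Fluorescence read at ex 365/em 435 nm; mean ± SD.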

T2 sequence (P02550 whole entry, looked up): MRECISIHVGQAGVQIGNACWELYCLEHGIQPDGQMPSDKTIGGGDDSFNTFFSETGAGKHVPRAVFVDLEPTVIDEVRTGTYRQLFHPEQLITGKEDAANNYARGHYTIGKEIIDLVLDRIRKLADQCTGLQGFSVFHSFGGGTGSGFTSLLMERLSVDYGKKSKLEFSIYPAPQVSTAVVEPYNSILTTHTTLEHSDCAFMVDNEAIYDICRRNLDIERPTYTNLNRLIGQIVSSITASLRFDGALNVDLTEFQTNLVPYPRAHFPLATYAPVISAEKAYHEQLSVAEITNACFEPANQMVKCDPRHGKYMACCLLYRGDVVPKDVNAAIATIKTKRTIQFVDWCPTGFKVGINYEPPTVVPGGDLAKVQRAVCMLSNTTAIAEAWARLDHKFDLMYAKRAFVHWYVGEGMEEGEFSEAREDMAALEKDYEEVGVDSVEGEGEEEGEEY
T2 sequence (P02554 whole entry, looked up): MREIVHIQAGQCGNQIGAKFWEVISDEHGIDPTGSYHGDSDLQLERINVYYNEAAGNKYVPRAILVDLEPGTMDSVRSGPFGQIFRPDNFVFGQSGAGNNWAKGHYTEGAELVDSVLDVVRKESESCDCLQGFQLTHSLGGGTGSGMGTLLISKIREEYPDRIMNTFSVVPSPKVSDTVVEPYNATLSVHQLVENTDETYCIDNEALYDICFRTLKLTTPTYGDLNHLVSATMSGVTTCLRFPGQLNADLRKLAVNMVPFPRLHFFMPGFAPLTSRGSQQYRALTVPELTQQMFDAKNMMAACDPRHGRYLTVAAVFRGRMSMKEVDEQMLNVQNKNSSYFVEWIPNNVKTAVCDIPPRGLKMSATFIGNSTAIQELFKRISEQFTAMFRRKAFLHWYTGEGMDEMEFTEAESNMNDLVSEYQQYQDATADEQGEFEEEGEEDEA
Sequence of ATP-dependent translocase ABCB1 (P08183 whole entry): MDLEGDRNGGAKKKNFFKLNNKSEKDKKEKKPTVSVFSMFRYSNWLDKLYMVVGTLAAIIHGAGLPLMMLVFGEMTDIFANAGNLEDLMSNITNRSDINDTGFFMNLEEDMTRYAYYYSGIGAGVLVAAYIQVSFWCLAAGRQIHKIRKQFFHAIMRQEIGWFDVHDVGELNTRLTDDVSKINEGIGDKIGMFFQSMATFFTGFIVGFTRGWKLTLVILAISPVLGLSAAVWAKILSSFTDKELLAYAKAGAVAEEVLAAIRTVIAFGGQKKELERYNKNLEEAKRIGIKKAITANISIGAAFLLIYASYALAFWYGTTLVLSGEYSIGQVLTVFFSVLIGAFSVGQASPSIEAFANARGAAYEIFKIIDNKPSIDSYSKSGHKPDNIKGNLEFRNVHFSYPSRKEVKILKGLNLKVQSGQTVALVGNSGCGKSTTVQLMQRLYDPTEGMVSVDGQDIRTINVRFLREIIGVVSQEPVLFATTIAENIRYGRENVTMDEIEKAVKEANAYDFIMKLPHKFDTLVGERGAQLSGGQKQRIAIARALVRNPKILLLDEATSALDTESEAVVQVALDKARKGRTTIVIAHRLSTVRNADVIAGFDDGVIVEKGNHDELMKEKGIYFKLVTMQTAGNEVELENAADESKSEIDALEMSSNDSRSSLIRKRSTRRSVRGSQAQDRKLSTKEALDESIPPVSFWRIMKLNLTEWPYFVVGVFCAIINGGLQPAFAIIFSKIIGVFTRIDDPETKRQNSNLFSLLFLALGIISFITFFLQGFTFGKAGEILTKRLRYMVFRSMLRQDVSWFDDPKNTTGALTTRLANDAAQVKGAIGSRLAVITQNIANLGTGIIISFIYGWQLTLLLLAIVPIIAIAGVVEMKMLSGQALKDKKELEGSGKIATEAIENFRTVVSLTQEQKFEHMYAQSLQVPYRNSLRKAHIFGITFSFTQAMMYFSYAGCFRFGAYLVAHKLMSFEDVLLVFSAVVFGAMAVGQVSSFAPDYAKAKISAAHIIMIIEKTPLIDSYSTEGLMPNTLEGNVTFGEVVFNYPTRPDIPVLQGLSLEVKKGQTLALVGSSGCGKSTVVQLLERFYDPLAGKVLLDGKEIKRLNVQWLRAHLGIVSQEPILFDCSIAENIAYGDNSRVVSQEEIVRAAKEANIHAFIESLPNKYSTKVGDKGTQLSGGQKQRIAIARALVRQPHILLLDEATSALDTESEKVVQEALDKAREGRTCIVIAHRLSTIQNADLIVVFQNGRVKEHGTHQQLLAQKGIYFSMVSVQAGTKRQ

For CCOC(=O)c1ccc2[nH]c(-c3cccc(F)c3)cc(=O)c2c1, the Activity [1] was “Active”, the Activity [2] was “Non-Toxic” and the Activity [3] was 18.2 mg/dL. The “inhibition (INH)” value [4] was “Not Active”, the Activity [5] was “inactive” and the Activity [6] was “Active”.

In the case of CCOC(=O)c1ccc2nc(-c3ccccc3)cc(O)c2c1, the IC50 [7] is reported as 0.05 µM, the IC50 [8] is reported as 0.048 µM and the IC50 [9] is reported as 0.057 µM. It also gave an IC50 [10] of 0.035 µM, an IC50 [11] of 0.047 µM and an IC50 [12] of 0.045 µM. The Activity [13] was “Tde”, the Activity [14] was “Tde” and the Activity [15] was “Active”. For the same compound, the Activity [16] was “Active”, the Activity [17] was “Dose-dependent effect” and the Activity [18] was “Dose-dependent effect”. The Activity [19] was “Active”, the Activity [20] was “inactive” and the Activity [21] was “Dose-dependent effect”. The Activity [22] was “Active”, the Activity [23] was “Active” and the “tubulin inhibition call (active/not active)” value [24] was “Active”. The inhibition [25] was “Active”, the Activity [26] was “Dose-dependent effect” and the Activity [27] was “Dose-dependent effect”.
